Assay results of several laboratories.
Target: Inhibitor of nuclear factor kappa-B kinase subunit beta (IKBKB, Homo sapiens, UniProt O14920)
Method: competition with immobilised ligand
Residues used in one study (O14920 1-756): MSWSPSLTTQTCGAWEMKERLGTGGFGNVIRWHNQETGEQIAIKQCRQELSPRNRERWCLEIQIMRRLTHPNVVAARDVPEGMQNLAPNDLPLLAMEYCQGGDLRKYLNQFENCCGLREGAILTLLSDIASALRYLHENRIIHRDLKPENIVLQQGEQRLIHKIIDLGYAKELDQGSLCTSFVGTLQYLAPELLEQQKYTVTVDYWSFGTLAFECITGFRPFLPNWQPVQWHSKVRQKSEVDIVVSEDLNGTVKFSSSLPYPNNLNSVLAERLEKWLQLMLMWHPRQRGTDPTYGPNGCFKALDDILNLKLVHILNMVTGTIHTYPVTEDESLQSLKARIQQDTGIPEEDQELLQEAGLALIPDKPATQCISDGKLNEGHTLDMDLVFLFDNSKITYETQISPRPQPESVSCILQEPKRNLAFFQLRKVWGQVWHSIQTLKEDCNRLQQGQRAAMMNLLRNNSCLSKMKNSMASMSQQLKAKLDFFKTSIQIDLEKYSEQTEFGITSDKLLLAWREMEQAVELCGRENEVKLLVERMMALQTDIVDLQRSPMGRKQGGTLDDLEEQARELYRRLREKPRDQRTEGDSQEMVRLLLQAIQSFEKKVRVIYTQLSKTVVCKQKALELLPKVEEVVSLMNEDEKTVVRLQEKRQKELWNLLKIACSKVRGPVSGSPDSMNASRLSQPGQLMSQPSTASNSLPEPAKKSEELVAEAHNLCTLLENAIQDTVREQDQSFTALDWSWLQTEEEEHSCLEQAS

SMILES | read-out | tested at | remaining binding
COc1cnc(Nc2cccc(S(N)(=O)=O)c2)nc1N1CCN(c2ccccc2)C(=O)C1 | binding | 1 µM | 93%
CN(CCCC(F)(F)F)c1nccc(-c2cnn3ncccc23)n1 | binding | 1 µM | 100%
CC(=O)N1CCC(c2ccc(C(=O)NC3=NCCN3)cc2C(F)(F)F)CC1 | cell-free assay | 1 µM | 85%
N#Cc1ccccc1CSc1nnc2c(n1)[nH]c1ccccc12 | binding | 10 µM | 100%
CN(C)c1ncnc(-c2ccc3nc(Nc4cc(CN5CCN(C(=O)CC(F)(F)F)CC5)ccn4)[nH]c3c2)c1Cl | cell-free assay | 1 µM | 80%
COc1ncc2cc3ccccc3nc2c1C#N | cell-free assay | 5 µM | 96%
O=C(NCCCN1CCOCC1)c1ccc(Nc2nccc(-c3cc4ccccc4s3)n2)cc1 | binding | 1 µM | 5.1%
CS(=O)(=O)c1cc(C2(NC(=O)c3cncc4c3cnn4-c3ccc(F)cc3)CC2)ccn1 | cell-free assay | 1 µM | 100%
COc1ccnn2ncc(-c3ccnc(N(C)C)n3)c12 | binding | 1 µM | 98%
CCN1CCN(Cc2ccc(C(=O)Nc3ccc(C)c(Oc4ccc5c(c4)CC(=O)N5)c3)cc2C(F)(F)F)CC1 | binding | 1 µM | 100%
CCCOc1ccc([C@@H]2[C@@H](C(=O)O)[C@H](c3ccc4c(c3)OCO4)CN2CC(=O)Nc2c(CC)cccc2CC)cc1 | cell-free assay | 1 µM | 94%
CC1CCCN1c1nccc(-c2cnn3ncccc23)n1 (centres unmarked) | binding | 1 µM | 100%
CCCCN(CCCC)C(=O)CN1C[C@H](c2cc(OC)c3c(c2)OCO3)[C@@H](C(=O)O)[C@@H]1CC(C)(C)CCC | cell-free assay | 1 µM | 81.5%
C[C@@H]1CCN(c2nccc(-c3cnn4ncccc34)n2)C1 | binding | 1 µM | 77%
CNC(=O)Nc1ccc2c(c1)CC[C@@]21OC(=O)N(CC(=O)N(Cc2ccc(F)cc2)[C@@H](C)C(F)(F)F)C1=O | cell-free assay | 1 µM | 83%
CC(C)(C)c1ccc(-c2nc(CBr)nn2-c2cccc(O)c2)cc1 | cell-free assay | 10 µM | 70%
O=C(c1ccc(Nc2ncc(Cl)c(-c3cc4ccccc4s3)n2)cc1)N1CCC(N2CCCC2)CC1 | binding | 1 µM | 0.1%
C[C@@H]1CN(c2ccc3ncc(-c4ccc5[nH]nc(C6CC6)c5c4)n3n2)C[C@H](C)O1 | binding | 50 nM | 88%
Cc1cnc(Nc2ccc(C(=O)N3CCC(N4CCCC4)CC3)cc2)nc1-c1cc2ccccc2s1 | binding | 1 µM | 0%
N[C@H]1CCN(c2nccc(-c3cnn4ncccc34)n2)C1 | binding | 1 µM | 91%
CN(C)CC#Cc1ccc(OCCCc2sc(N3CCc4cccc(C(=O)Nc5nc6ccccc6s5)c4C3)nc2C(=O)O)c(F)c1 | cell-free assay | 1 µM | 72%
O=C(NCC1CCOCC1)c1n[nH]cc1NC(=O)c1c(F)cccc1F | binding | 1 µM | 92%
CN(C)c1nccc(-c2cnn3ncccc23)n1 | binding | 1 µM | 84%
CSc1cccnc1N1CCN(Cc2nc3ccccc3[nH]2)CC1 | cell-free assay | 1 µM | 86%
COc1cnc(Nc2cccc(S(N)(=O)=O)c2)nc1N1CCN(c2ccccc2)CC1 | binding | 1 µM | 94%
F[C@@H]1CCN(c2nccc(-c3cnn4ncccc34)n2)C1 | binding | 1 µM | 100%
